From PMC3082041 (Cancer Chemotherapy and Pharmacology, 2010)
Like-named read-outs stand apart in the source and are kept apart here.

How the values were obtained:
[1] = tested on: patients with advanced solid tumors; test: Phase I dose escalation, drug-related adverse events; format: in vivo, human (Japanese patients)
Outline: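 Open, non-randomised escalation in three-patient cohorts at 200, 400, 800 and 1,200 mg/m2 oral bid. Tablets taken >2 h after breakfast and supper for 28 consecutive days, with a single dose on day 1. Toxicity graded weekly by NCI-CTC v2.0. DLT: grade 3/4 non-haematologic or grade 4 haematologic toxicity. MTD: DLT in >33% within 4 weeks.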

advanced solid tumors = test: Antitumor effect; format: in vivo, human (Japanese patients)
Outline: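 Tumours measured before treatment and at 4 weeks, scored by Japan Society for Cancer Therapy (WHO-based) criteria. PR: ≥50% shrinkage held ≥4 weeks. NC: <50% shrinkage or ≤25% enlargement held ≥4 weeks. PD: ≥25% enlargement or new lesions. Tumour-type-related markers measured before therapy. Patients with progression were taken off study.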

tumor xenograft explants = conditions: athymic mice, many types of tumor; cited from earlier work
[2] = tested on: plasma VEGF, E-selectin, tPA, VCAM-1, PAI-1, urine VEGF; test: Angiogenesis-related biomarkers in plasma and urine; format: in vivo, human (Japanese patients); conditions: 14 patients
[3] = Urinary excretion of TSU-68; format: in vivo, human (Japanese patients); conditions: any dose level
Outline: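 Dosing was once daily on days 1 and 29 and bid on days 2–28. Drug measured by validated HPLC-UV (LLOQ 0.1 μg/mL). Excretion expressed as percentage of dose.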

[4] = tested on: liver cytochrome P450, CYP1A1/2; conditions: non-clinical studies; cited from earlier work
Caucasian patients = conditions: cited from earlier work
[5] = 200 mg/m^2 bid (N = 3), G1, 28-days administration
[6] = 400 mg/m^2 bid (N = 3), G1, 28-days administration
[7] = 400 mg/m^2 bid (N = 3), G2, 28-days administration
[8] = 800 mg/m^2 bid (N = 6), G1, 28-days administration
[9] = 800 mg/m^2 bid (N = 6), G2, 28-days administration
[10] = 800 mg/m^2 bid (N = 6), G3, 28-days administration
[11] = 1,200 mg/m^2 bid (N = 3), G1, 28-days administration
[12] = 1,200 mg/m^2 bid (N = 3), G2, 28-days administration
[13] = Total, all dose levels (N = 15), 28-days administration

Structure (SMILES): Cc1[nH]c(/C=C2\C(=O)Nc3ccccc32)c(C)c1CCC(=O)O [TSU-68, (Z)-3-[2,4-dimethyl-5-(2-oxo-1,2-dihydro-indol-3-ylidenemethyl)-1H-pyrrol-3-yl]-propionic acid]
- Alanine aminotransferase increased, number of patients [1, 5]: 1
- Alkaline phosphatase increased, number of patients [1, 5]: 1
- Diarrhea, number of patients [1, 5]: 3
- Face edema, number of patients [1, 5]: 1
- Fatigue, number of patients [1, 5]: 1
- Nausea, number of patients [1, 5]: 1
- Upper abdominal pain, number of patients [1, 5]: 1
- Urine discoloration, number of patients [1, 5]: 3
- Chest pain, number of patients ([1]; 200 mg/m^2 bid (N = 3), G2, 28-days administration): 1
- Alkaline phosphatase increased, number of patients [1, 6]: 1
- Chest pain, number of patients [1, 6]: 1
- Diarrhea, number of patients [1, 6]: 1
- Face edema, number of patients [1, 6]: 1
- Fatigue, number of patients [1, 6]: 1
- Feces discolored, number of patients [1, 6]: 1
- Urine discoloration, number of patients [1, 6]: 3
- Albumin decreased, number of patients [1, 7]: 1
- Upper abdominal pain, number of patients [1, 7]: 1
- Abdominal pain, number of patients [1, 8]: 2
- Alanine aminotransferase increased, number of patients [1, 8]: 2
- Albumin decreased, number of patients [1, 8]: 4
- Alkaline phosphatase increased, number of patients [1, 8]: 3
- Anorexia, number of patients [1, 8]: 3
- Diarrhea, number of patients [1, 8]: 2
- Face edema, number of patients [1, 8]: 1
- Fatigue, number of patients [1, 8]: 3
- Feces discolored, number of patients [1, 8]: 6
- Nausea, number of patients [1, 8]: 2
- Total protein decreased, number of patients [1, 8]: 3
- Urine discoloration, number of patients [1, 8]: 6
- Vomiting, number of patients [1, 8]: 2
- Abdominal pain, number of patients [1, 9]: 1
- Anorexia, number of patients [1, 9]: 1
- Diarrhea, number of patients [1, 9]: 2
- Fatigue, number of patients [1, 9]: 1
- Anemia, number of patients [1, 10]: 1
- Arrhythmia, number of patients [1, 10]: 1
- Thrombocytopenia, number of patients [1, 10]: 1
- Abdominal pain, number of patients [1, 11]: 1
- Alkaline phosphatase increased, number of patients [1, 11]: 1
- Anorexia, number of patients [1, 11]: 2
- Chest pain, number of patients [1, 11]: 1
- Diarrhea, number of patients [1, 11]: 1
- Face edema, number of patients [1, 11]: 2
- Fatigue, number of patients [1, 11]: 2
- Feces discolored, number of patients [1, 11]: 3
- Upper abdominal pain, number of patients [1, 11]: 2
- Urine discoloration, number of patients [1, 11]: 3
- Abdominal pain, number of patients [1, 12]: 1
- Albumin decreased, number of patients [1, 12]: 1
- Anorexia, number of patients [1, 12]: 1
- Diarrhea, number of patients [1, 12]: 1
- Fatigue, number of patients [1, 12]: 1
- Nausea, number of patients [1, 12]: 1
- Vomiting, number of patients [1, 12]: 1
- Abdominal pain, number of patients ([1]; Total (N = 5), after 28 days): 1
- Abdominal pain, patients (%) ([1]; Total (N = 5), after 28 days): (20) %
- Alanine aminotransferase increased, number of patients ([1]; Total (N = 5), after 28 days): 3
- Alkaline phosphatase increased, number of patients ([1]; Total (N = 5), after 28 days): 2
- Anorexia, number of patients ([1]; Total (N = 5), after 28 days): 1
- Anorexia, patients (%) ([1]; Total (N = 5), after 28 days): (20) %
- Arrhythmia, number of patients ([1]; Total (N = 5), after 28 days): 1
- Arrhythmia, patients (%) ([1]; Total (N = 5), after 28 days): (20) %
- Chest pain, number of patients ([1]; Total (N = 5), after 28 days): 2
- Diarrhea, number of patients ([1]; Total (N = 5), after 28 days): 3
- Face edema, number of patients ([1]; Total (N = 5), after 28 days): 3
- Fatigue, number of patients ([1]; Total (N = 5), after 28 days): 4
- Fatigue, patients (%) ([1]; Total (N = 5), after 28 days): (80) %
- Feces discolored, number of patients ([1]; Total (N = 5), after 28 days): 4
- Feces discolored, patients (%) ([1]; Total (N = 5), after 28 days): (80) %
- Nausea, number of patients ([1]; Total (N = 5), after 28 days): 1
- Nausea, patients (%) ([1]; Total (N = 5), after 28 days): (20) %
- Urine discoloration, number of patients ([1]; Total (N = 5), after 28 days): 5
- Urine discoloration, patients (%) ([1]; Total (N = 5), after 28 days): (100) %
- Vomiting, number of patients ([1]; Total (N = 5), after 28 days): 1
- Vomiting, patients (%) ([1]; Total (N = 5), after 28 days): (20) %
- Abdominal pain, number of patients [1, 13]: 5
- Abdominal pain, patients (%) [1, 13]: (33) %
- Alanine aminotransferase increased, number of patients [1, 13]: 3
- Alanine aminotransferase increased, patients (%) [1, 13]: (20) %
- Albumin decreased, number of patients [1, 13]: 6
- Alkaline phosphatase increased, number of patients [1, 13]: 6
- Anemia, number of patients [1, 13]: 1
- Arrhythmia, number of patients [1, 13]: 1
- Chest pain, number of patients [1, 13]: 3
- Chest pain, patients (%) [1, 13]: (20) %
- Face edema, number of patients [1, 13]: 5
- Face edema, patients (%) [1, 13]: (33) %
- Fatigue, number of patients [1, 13]: 9
- Nausea, number of patients [1, 13]: 4
- Thrombocytopenia, number of patients [1, 13]: 1
- Total protein decreased, number of patients [1, 13]: 3
- Total protein decreased, patients (%) [1, 13]: (20) %
- Upper abdominal pain, number of patients [1, 13]: 4
- Urine discoloration, number of patients [1, 13]: 15
- Urine discoloration, patients (%) [1, 13]: (100) %
- Vomiting, number of patients [1, 13]: 3
- Vomiting, patients (%) [1, 13]: (20) %
- recommended dose for further studies ([1]; continuous oral bid between meals): less than 800 mg/m^2 bid
- tolerable dose for continuing treatment ([1]; oral bid between meals): ≤ 800 mg/m^2 bid
- acceptable dosage level in daily administration ([1]; oral, between meals, estimated): 800 mg/m^2 bid
- partial or complete responses (advanced solid tumors; 15 patients, 200-1,200 mg/m^2 bid): No partial or complete responses were seen
- patients with stable disease (advanced solid tumors; non-small cell lung cancer 2, thymoma 1, peritoneal sarcoma 1): Four
- antitumor activity against tumor xenograft explants (tumor xenograft explants): significant antitumor activity
- change of plasma VEGF, E-selectin, tPA and VCAM-1 [2]: not changed substantially
- PAI-1, increase over the baseline ([2]; average): more than 20%
- urine VEGF, increase over the baseline ([2]; average): more than 20%
- PAI-1, average after treatment ([2]; baseline 24.3 ± 6.7 ng/ml): 29.5 ± 11.3 ng/mL
- urine VEGF, average after treatment ([2]; baseline 96.6 ± 62.4 pg/ml): 132.1 ± 93.6 pg/mL
- Urinary excretion of TSU-68 [3]: below 1 % of dose
- induction of liver cytochrome P450, CYP1A1/2 [4]: causes induction of liver cytochrome P450, CYP1A1/2
- AUC (Caucasian patients; day 1, Caucasian patients): 70000 ng·h/mL
- AUC (Caucasian patients; day 28, Caucasian patients): 32000 ng·h/mL
